Measurements taken from ChEMBL document CHEMBL4706601, “The endocannabinoid system dual-target ligand N-cycloheptyl-1,2-dihydro-5-bromo-1-(4-fluorobenzyl)-6-methyl-2-oxo-pyridine-3-carboxamide improves disease severity in a mouse model of multiple sclerosis” (Eur J Med Chem, 2020).
Active and inactive are the calls of the source. No cut-off for these calls is given here.

Legend:
[1] = tested on: Mus musculus; experiment: (§1) Antiinflammatory activity in MOG (35 to 55 residues)/pertussis toxin-induced experimental autoimmune encephalomyelitis C57BL/6J mouse model assessed as improvement in early stage disease severity at 10 mg/kg, ip dosed once daily for 20 days starting from day 10 to 16 post immunization and measured at day 2 to 4 post treatment; type: functional, organism-based; details: time 2-4 day
Procedure, shortened: (§2)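 Active EAE in mice: 200 µg MOG35-55 in CFA (4 mg/ml M. tuberculosis) s.c. at hips and tail root, plus pertussis toxin 300 ng i.p. after immunization and 48 h later. Daily i.p. dosing (DMSO vehicle) for 20 days from each mouse's onset (day 10–16); onset = day 1. Daily clinical score; multiple t-tests with Holm-Sidak.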

[2] = tested on: Mus musculus; experiment: as §1, with “reduction” for “improvement”, “clinical scores” for “early stage disease severity”, “from 10” for “at day 2”, “19 days” for “4”; type: functional; details: time 10-19 day; procedure, shortened: as §2
[3] = biological target: Cannabinoid receptor 1 (Rattus norvegicus) (UniProt P20272); experiment: Agonist activity at CB1R in Sprague-Dawley rat hippocampal synaptosomes assessed as inhibition of 4-AP evoked glutamate release at 10 uM preincubated for 8 mins followed by 4-AP addition by HPLC analysis; type: subcellular; details: Hippocampus, filed as agonist
Sequence of Cannabinoid receptor 1 (Rattus norvegicus) (P20272 whole entry, the tested form may be a part): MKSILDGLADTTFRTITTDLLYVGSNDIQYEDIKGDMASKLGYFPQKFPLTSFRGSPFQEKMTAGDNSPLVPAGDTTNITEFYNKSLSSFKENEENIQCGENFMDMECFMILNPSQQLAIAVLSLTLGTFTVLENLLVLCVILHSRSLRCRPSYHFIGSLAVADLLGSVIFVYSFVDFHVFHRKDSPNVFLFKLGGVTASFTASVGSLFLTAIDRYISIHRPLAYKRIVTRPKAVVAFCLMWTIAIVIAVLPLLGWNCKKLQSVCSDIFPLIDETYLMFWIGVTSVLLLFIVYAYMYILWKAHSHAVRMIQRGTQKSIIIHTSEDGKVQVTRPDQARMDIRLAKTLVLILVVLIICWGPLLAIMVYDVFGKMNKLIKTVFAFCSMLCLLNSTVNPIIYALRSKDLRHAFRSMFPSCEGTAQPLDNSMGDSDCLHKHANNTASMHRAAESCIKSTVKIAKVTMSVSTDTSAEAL
Procedure, shortened: (§3)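 Rat (male Sprague Dawley, 200-250 g) hippocampal synaptosomes from Percoll gradient, superfused at 37 °C (0.5 ml/min); 4-AP 600 μM for 2 min. Compounds and antagonists (SR141716A, SR144528, 1 μM) added 8 min before 4-AP and kept during it; basal effects tested by 2-min exposure alone. Endogenous glutamate by HPLC as pmol/mg protein; overflow = stimulated minus basal in control chambers; n = 3–9, triplicate.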

[4] = tested on: Mus musculus; experiment: Antinociceptive activity in CD-1 albino mouse model of oxaliplatin-induced neuropathic pain assessed as decrease in pain-related behaviour at 10 mg/kg, po pretreated with CB1R antagonist, SR141716A for 15 mins before compound addition treated on day 15 post oxaliplatin treatment and measured after 15 to 75 mins post dose by cold plate test; type: functional, organism-based; details: time 15-75 min
Procedure, shortened: (§4)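 Male CD-1 mice (22-25 g) given oxaliplatin 2.4 mg/kg i.p. in 5% glucose on days 1-2, 5-9, 12-14; tested day 15. Compound in 1% carboxymethylcellulose orally at 5, 10, 20, 50 mg/kg. Cold plate licking latency at 15, 30, 45, 60, 75 min post dose. Selective CB1R and CB2R antagonists co-tested. 16 mice per treatment across 2 sessions; one-way ANOVA with Bonferroni.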

[5] = tested on: Mus musculus; experiment: as §1, with “in late” for “in early”, “day 10” for “day 2”, “to 19” for “to 4”; type: functional, organism-based; details: time 10-19 day; procedure, shortened: as §2
[6] = biological target: Cannabinoid receptor 2 (Mus musculus) (UniProt P47936); experiment: Agonist activity at CB2R in LPS induced mouse BV2 cells assessed as IL-1beta secretion at 10 uM preincubated for 30 mins followed by LPS stimulation for 4 hrs by ELISA (reference value: 734.3 +/-35.1%); type: cell-based; details: BV-2, filed as agonist, time 270.0 min
Sequence of Cannabinoid receptor 2 (Mus musculus) (P47936 whole entry): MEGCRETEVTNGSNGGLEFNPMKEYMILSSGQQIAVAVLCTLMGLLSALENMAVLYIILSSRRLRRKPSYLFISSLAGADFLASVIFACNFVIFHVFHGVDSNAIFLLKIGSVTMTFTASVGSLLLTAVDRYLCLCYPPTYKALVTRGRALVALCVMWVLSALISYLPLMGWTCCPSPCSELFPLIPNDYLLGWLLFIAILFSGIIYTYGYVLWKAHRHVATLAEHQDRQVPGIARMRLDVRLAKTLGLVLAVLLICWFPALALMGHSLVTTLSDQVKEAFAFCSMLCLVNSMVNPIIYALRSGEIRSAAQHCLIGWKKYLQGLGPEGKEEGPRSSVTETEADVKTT
Procedure, shortened: (§5)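 BV-2 murine microglia grown in high-glucose DMEM with 10% FBS. Treatments in FBS-free medium: test agonist 10 μM for 30 min, then LPS 5 μg/ml for 4 h; SR144528 10 μM given 15 min before agonist. DMSO ≤0.1% final. Medium spun 10 min at 1000×g; IL-1β, IL-6, IL-10 quantified by ELISA; three independent experiments in duplicate.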

[7] = biological target: Cannabinoid receptor 2 (Mus musculus) (UniProt P47936); experiment: Agonist activity at CB2R in LPS induced mouse BV2 cells assessed as reduction in IL-6 secretion at 10 uM preincubated with CB2R antagonist, SR144528 for 15 mins followed by compound additon for 30 mins after LPS stimulation for 4 hrs by ELISA; type: cell-based; details: BV-2, time 270.0 min; procedure, shortened: as §5
[8] = tested on: Mus musculus; experiment: as §1, with “reduction” for “improvement”, “clinical scores” for “early stage disease severity”, “from” for “at day”, “4 days” for “4”; type: functional; details: time 2-4 day; procedure, shortened: as §2
[9] = biological target: Cannabinoid receptor 1 (Rattus norvegicus) (UniProt P20272); experiment: Agonist activity at CB1R in Sprague-Dawley rat hippocampal synaptosomes assessed as inhibition of 4-AP evoked glutamate release at 10 uM preincubated for 8 mins followed by 4-AP addition in presence of 1 uM CB2R antagonist, SR144528 by HPLC analysis; type: subcellular; details: Hippocampus, filed as agonist; procedure, shortened: as §3
[10] = biological target: Cannabinoid receptor 2 (Mus musculus) (UniProt P47936); experiment: Agonist activity at CB2R in LPS induced mouse BV2 cells assessed as increase in IL-10 secretion at 10 uM preincubated for 30 mins followed by LPS stimulation for 4 hrs by ELISA; type: cell-based; details: BV-2, filed as agonist, time 270.0 min; procedure, shortened: as §5
[11] = tested on: Mus musculus; experiment: Antinociceptive activity in orally dosed CD-1 albino mouse model of oxaliplatin-induced neuropathic pain assessed as decrease in pain-related behaviour treated on day 15 post oxaliplatin treatment and measured after 15 to 75 mins post dose by cold plate test; type: functional, organism-based; details: dose 5-50 mg/kg, time 15-75 min; procedure, shortened: as §4
[12] = tested on: Mus musculus; experiment: as §1, with “in” for “in early stage”, “day 5” for “day 2”, “to 9” for “to 4”; type: functional, organism-based; details: time 5-9 day; procedure, shortened: as §2
[13] = biological target: T1, Cannabinoid receptor 2 (Homo sapiens, UniProt P34972); experiment: Non-competitive antagonist activity at human CB2R expressed in CHO cell membranes assessed as N-cycloheptyl-1,2-dihydro-1-(4-fluorobenzyl)-6-methyl-2-oxo-5-phenyl-pyridine-3-carboxamide Emax at 100 nM preincubated with compound for 30 mins followed by GTPgammaS addition and measured after 90 mins by [35S]GTPgammaS assay (reference value: -49.9%); type: functional; details: Membrane, filed as antagonist, time 120.0 min
T1 sequence (P34972 whole entry): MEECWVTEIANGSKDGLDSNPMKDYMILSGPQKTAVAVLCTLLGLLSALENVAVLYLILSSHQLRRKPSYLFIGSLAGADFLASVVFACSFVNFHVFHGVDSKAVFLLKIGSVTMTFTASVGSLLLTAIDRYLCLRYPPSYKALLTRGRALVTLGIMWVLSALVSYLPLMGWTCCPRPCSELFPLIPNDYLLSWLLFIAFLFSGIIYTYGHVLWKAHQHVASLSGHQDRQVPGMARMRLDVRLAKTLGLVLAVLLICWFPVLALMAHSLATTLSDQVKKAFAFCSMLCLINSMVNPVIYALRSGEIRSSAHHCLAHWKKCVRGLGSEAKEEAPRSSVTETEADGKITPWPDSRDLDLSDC
Procedure, shortened: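 hCB2 membranes from stably transfected CHO cells (10 µg) pre-incubated 30 min with antagonist, then an inverse-agonist concentration series added. Buffer: 50 mM Tris-HCl, 3 mM MgCl2, 0.2 mM EDTA, 100 mM NaCl, 0.5% fatty-acid-free BSA, pH 7.4, with 10 µM GDP and 0.1 nM [35S]GTPγS. Incubated 90 min at 30 °C, then filtered. Non-specific binding measured with 10 µM GTPγS. Emax given with 95% CI; at least 3 experiments, each in triplicate.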

[14] = biological target: T1, Cannabinoid receptor 2; experiment: Competitive antagonist activity at human CB2R expressed in CHO cell membranes assessed as N-cycloheptyl-1,2-dihydro-5-bromo-1-(4-fluoro benzyl)-6-methyl-2-oxo-pyridine-3-carboxamide Emax at 300 nM preincubated with compound for 30 mins followed by GTPgammaS addition and measured after 90 mins by [35S]GTPgammaS assay (reference value: 210%); type: functional; details: Membrane, filed as antagonist, time 120.0 min
Procedure, shortened: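 hCB2 CHO membranes in GTPγS buffer (10 μM GDP, 0.1 nM [35S]GTPγS, pH 7.4) pre-incubated 30 min with antagonist at 300 nM or 1 µM, then agonist or inverse agonist concentration series, 90 min at 30 °C. EC50 and Emax reported with 95% CI; Schild analysis; controls CP55,940 100 nM and AM630 1 μM; ≥3 experiments in triplicate.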

[15] = biological target: T1, Cannabinoid receptor 2; experiment: Competitive antagonist activity at human CB2R expressed in CHO cell membranes assessed as rightward shift of N-cycloheptyl-1,2-dihydro-5-bromo-1-(4-fluoro benzyl)-6-methyl-2-oxo-pyridine-3-carboxamide-induced GTPgammaS binding by measuring fold change in N-cycloheptyl-1,2-dihydro-5-bromo-1-(4-fluoro benzyl)-6-methyl-2-oxo-pyridine-3-carboxamide EC50 at 100 nM preincubated with compound for 30 mins followed by GTPgammaS addition and measured after 90 mins by [35S]GTPgammaS assay; type: functional; details: Membrane, time 120.0 min
[16] = species: Homo sapiens; experiment: Selectivity index, ratio of Ki for human CB1R expressed in CHO cell membranes to Ki for human CB2R expressed in CHO cell membranes; type: cell-based

Row | SMILES | Activity [1] | inhibition in vivo at 10 mg/kg [2] [%] | Activity [3] | Activity [4] | Activity [5] | Activity [6] [%] | Activity [7] | inhibition in vivo at 10 mg/kg [8] [%] | Activity [9] | Activity [10] [%] | Activity [11] | Activity [12] | Emax [13] [%] | Emax [14] [%] | fold change (FC) [15] | Ratio Ki [16]
1 | Cc1c(Br)cc(C(=O)NC2CCCCCC2)c(=O)n1Cc1ccc(F)cc1 | Active | 50 | Active | inactive | Active | 24.6 | inactive | 30 | Active | 484 | Dose-dependent effect | inactive |  |  |  | 
2 | COc1ccc(-c2cc(C(=O)NC3CCCCCC3)c(=O)n(Cc3ccc(F)cc3)c2C)cc1 |  |  |  |  |  |  |  |  |  |  |  |  | -36.3 | 209 | 8 | 0.37
